# Measured values from different studies.
# Compare with care: the assays were run in different laboratories.
# CDK17: Cyclin-dependent kinase 17 (CDK17, Homo sapiens, UniProt Q00537)
# CDK17 with cyclin Y: Cyclin-dependent kinase 17, with cyclin Y (CDK17, Homo sapiens, UniProt Q00537)
SMILES,target,test,conditions,measurement,result
Cc1cc(O)c(-c2ccc([C@@H](C)CN(C)C)cc2)c2c1[nH]c(=O)c1sccc12,CDK17,"enzyme activity, inhibitor",0.1 µM,inhibition,2.42%
COc1ccc2oc(-c3ccc4nc(N)oc4c3)c/c(=N\c3ccccc3NC(=O)CCN)c2c1,CDK17 with cyclin Y,binding,1 µM,remaining binding,100%
CCCCC(=O)Nc1ccc(-c2ccc3ncn(CCC)c(=O)c3c2)cn1,CDK17,"binding, competition with immobilised ligand",0.5 µM,remaining binding,100%
Cc1ccc(NC(=O)c2ccnc(C(F)(F)F)c2)cc1-c1cc(OCCO)nc(N2CCOCC2)c1,CDK17,"binding, competition with immobilised ligand",1 µM,remaining binding,98%
CC#CC(=O)N1CCC[C@H]1c1nc(-c2ccc(C(=O)Nc3ccccn3)cc2)c2c(N)nccn12,CDK17,"enzyme activity, inhibitor",1 µM,inhibition,0%
CC(C)S(=O)(=O)c1ccc2nccc(Nc3ccc4sc(C5CCCC5)nc4c3)c2c1,CDK17 with cyclin Y,"enzyme activity, inhibitor",1 µM,activity vs control,111%
C[C@H]1CC[C@H](n2c3cnccc3c3cnc(Nc4ccc5c(n4)CCN(C(=O)CO)C5)nc32)CC1,CDK17,"binding, competition with immobilised ligand",1 µM,remaining binding,24%
CO[C@@H]1[C@H](N(C)C(=O)c2ccccc2)C[C@H]2O[C@]1(C)n1c3ccccc3c3c4c(c5c6ccccc6n2c5c31)C(=O)NC4,CDK17,"enzyme activity, inhibitor",1 µM,inhibition,0%
